Measured values: ChEMBL document CHEMBL1821722, “Design, synthesis and biological evaluation of novel desmuramyldipeptide analogs” (Eur J Med Chem, 2011)
The source made the active and inactive calls. The rule behind the calls is not given here.

Legend:
[1] = system: PBMC; experiment: Immunostimulatory effect in human PBMC cells assessed as increase in […]/ionomycin-induce IL-6 release at 20.2 uM after 18 hrs by flow cytometry analysis relative to PMA and ionomycin; format: functional
Outline: (§1)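 PBMC prepared from donor buffy coat on Ficoll-Paque and kept in supplemented RPMI 1640. Cells (0.5 × 10⁶) given 20.2 µM compound with PMA 3.33 ng/ml and ionomycin 500 nM (final) for 18 h at 37 °C, 5% CO₂. Supernatant IL-1β, IL-6, IL-8, IL-10 and TNF-α read by flow cytometry. Expressed relative to PMA/ionomycin alone, mean ± SD of 4 samples, two donors.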

[2] = system: PBMC; experiment: Immunomodulatory effect in human PBMC cells assessed as increase in LPS-induced TNFalpha release at 20.2 uM after 18 hrs by flow cytometry analysis relative to LPS; format: functional
Outline: (§2)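 Human PBMC isolated from healthy-donor buffy coats on a Ficoll-Paque gradient. Cultured in RPMI 1640 with 10% heat-inactivated FCS, 2 mM L-glutamine and 50 µM 2-mercaptoethanol. 0.5 × 10⁶ cells exposed to 20.2 µM compound plus 10 ng/ml LPS, DMSO ≤0.1%, for 18 h at 37 °C in 5% CO₂. Supernatant cytokines measured by flow cytometric bead assay. Values are % of LPS alone, mean ± SD of 4 samples, two donors.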

[3] = system: PBMC; experiment: Cytotoxicity against human PBMC assessed as LDH release at 20.2 uM; format: cell-based
[4] = system: THP-1; experiment: Cytotoxicity against human THP1 cells assessed as LDH release at 20.2 uM; format: cell-based; conditions: thp-1, 20.2 µM
Outline: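 LDH leakage into the medium used as the cytotoxicity read-out, taken at the highest concentration tested.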

[5] = system: PBMC; experiment: Immunomodulatory effect in human PBMC cells assessed as increase in LPS-induced IL-10 release at 20.2 uM after 18 hrs by flow cytometry analysis relative to LPS; format: functional; outline: as §2
[6] = system: THP-1; experiment: Immunomodulatory effect in human THP1 cells assessed as increase in LPS-induced TNF-alpha release at 20.2 uM after 24 hrs by sandwich ELISA relative to LPS; format: functional
Outline: (§3)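 THP-1 cells at 10⁶ cells/ml in RPMI 1640 with 10% heat-inactivated FCS. Co-incubated 24 h with compound (0.2–200 µM) plus E. coli 0127:B8 LPS 1 ng/ml, DMSO vehicle ≤0.2% final. TNF-α in supernatant expressed as % of LPS-induced release, mean ± SD of 6 samples.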

[7] = system: PBMC; experiment: Immunomodulatory effect in human PBMC cells assessed as LPS-induced IL1-beta release at 20.2 uM after 18 hrs by flow cytometry analysis relative to LPS; format: functional; outline: as §2
[8] = system: PBMC; experiment: Immunostimulatory effect in human PBMC cells assessed as increase in […]/ionomycin-induce IL-10 release at 20.2 uM after 18 hrs by flow cytometry analysis relative to PMA and ionomycin; format: functional; outline: as §1
[9] = system: PBMC; experiment: Immunostimulatory effect in human PBMC cells assessed as increase in […]/ionomycin-induce TNFalpha release at 20.2 uM after 18 hrs by flow cytometry analysis relative to PMA and ionomycin; format: functional; outline: as §1
[10] = system: PBMC; experiment: Immunostimulatory effect in human PBMC cells assessed as increase in […]/ionomycin-induce IL-8a release at 20.2 uM after 18 hrs by flow cytometry analysis relative to PMA and ionomycin; format: functional; outline: as §1
[11] = system: PBMC; experiment: Immunomodulatory effect in human PBMC cells assessed as increase in LPS-induced IL-6 release at 20.2 uM after 18 hrs by flow cytometry analysis relative to LPS; format: functional; outline: as §2
[12] = system: PBMC; experiment: Immunostimulatory effect in human PBMC cells assessed as increase in […]/ionomycin-induce IL1-beta release at 20.2 uM after 18 hrs by flow cytometry analysis relative to PMA and ionomycin; format: functional; outline: as §1
[13] = system: THP-1; experiment: Toxicity in human THP1 cells assessed TNF-alpha release at 20.2 uM after 24 hrs by sandwich ELISA; format: cell-based; conditions: thp-1, 24 h
Outline: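 THP-1 in supplemented RPMI 1640 co-incubated 24 h with 20.2 µM compound and 1 ng/ml LPS, DMSO ≤0.2%. TNF-α release expressed as % of the LPS-only response, mean ± SD of 6 samples, Mann-Whitney U test.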

[14] = system: PBMC; experiment: Immunomodulatory effect in human PBMC cells assessed as decrease in LPS-induced IL-8a release at 20.2 uM after 18 hrs by flow cytometry analysis relative to LPS; format: functional; parameters: scale not given: the % may be the effect or the level left; outline: as §2
[15] = system: PBMC; experiment: Immunomodulatory effect in human PBMC cells assessed as increase in LPS-induced TNF-alpha release at 20.2 uM after 24 hrs by sandwich ELISA; format: functional, cell-based
[16] = system: PBMC; experiment: Immunomodulatory effect in human PBMC cells assessed as increase in LPS-induced IL-8a release at 20.2 uM after 18 hrs by flow cytometry analysis relative to LPS; format: functional; outline: as §2
[17] = system: PBMC; experiment: Immunomodulatory effect in human PBMC cells assessed as decrease in LPS-induced IL-6 release at 20.2 uM after 18 hrs by flow cytometry analysis relative to LPS; format: functional; parameters: scale not given: the % may be the effect or the level left; outline: as §2
[18] = system: PBMC; experiment: Immunomodulatory effect in human PBMC cells assessed as decrease in LPS-induced IL-10 release at 20.2 uM after 18 hrs by flow cytometry analysis relative to LPS; format: functional; parameters: scale not given: the % may be the effect or the level left; outline: as §2
[19] = system: THP-1; experiment: Immunomodulatory effect in human THP1 cells assessed as increase in LPS-induced TNF-alpha release after 24 hrs by sandwich ELISA relative to LPS; format: functional, cell-based; outline: as §3
[20] = system: THP-1; experiment: Immunomodulatory effect in human THP1 cells assessed as increase in LPS-induced TNF-alpha release at 2 uM after 24 hrs by sandwich ELISA relative to LPS; format: functional; outline: as §3
[21] = system: THP-1; experiment: Immunomodulatory effect in human THP1 cells assessed as increase in LPS-induced TNF-alpha release at 0.2 uM after 24 hrs by sandwich ELISA relative to LPS; format: functional; outline: as §3
[22] = system: THP-1; experiment: Immunomodulatory effect in human THP1 cells assessed as increase in LPS-induced TNF-alpha release at 200 uM after 24 hrs by sandwich ELISA relative to LPS; format: functional; outline: as §3

SMILES | Activity [1] | Activity [2] | Activity [3] | Activity [4] | Activity [5] | Activity [6] | Activity [7] | Activity [8] | Activity [9] | Activity [10] | Activity [11] | Activity [12] | Activity [13] | Activity [16] | further results
C[C@H](NC(=O)COCCN1C(=O)c2ccccc2S1(=O)=O)C(=O)N[C@H](CCC(=O)O)C(N)=O | 63.5% | 104.5% | Non-toxic | Non-toxic | 84.5% | 114.3% | 95.5% | 89.5% | 83.5% | 110.5% | 95.5% | 122% | Non-toxic |  | Activity [14]: 96.5%
CC(=O)N[C@@H]1[C@@H](O[C@H](C)C(=O)N[C@@H](C)C(=O)N[C@@H](CCC(=O)O)C(N)=O)[C@H](O)[C@@H](CO)O[C@H]1O |  |  |  |  |  |  |  |  |  |  |  |  |  |  | Activity [15]: Active
C[C@H](NC(=O)CCNC(=O)c1cc2ccccc2[nH]1)c1noc(CCC(=O)O)n1 |  |  | Non-toxic | Non-toxic |  | 113.4% |  |  |  |  |  |  | Non-toxic |  | 
CCOC(=O)CC[C@@H](NC(=O)[C@H](C)NC(=O)C1=C2c3ccccc3S(=O)(=O)N2CCC1)C(N)=O | 139.5% | 122.5% | Non-toxic | Non-toxic | 105.5% | 122% | 95% | 82.5% | 142% | 134% | 120% | 406% | Non-toxic | 94.5% | 
C[C@H](NC(=O)CCCCN1C(=O)c2ccccc2S1(=O)=O)C(=O)N[C@H](CCC(=O)O)C(N)=O | 81% | 108.5% | Non-toxic | Non-toxic | 98% | 114% | 106% | 84.5% | 96% | 103% | 109% | 91.5% | Non-toxic | 97.5% | 
C[C@H](NC(=O)COCCN1C(=O)c2ccccc2S1(=O)=O)C(=O)N[C@H](CCC(=O)O)C(=O)O | 91% | 104% | Non-toxic | Non-toxic |  | 117% | 85% | 116% | 124% | 104% |  | 112% | Non-toxic |  | Activity [17]: 86%; Activity [18]: 65.5%; Activity [14]: 89.5%
C[C@H](NC(=O)C1CCCN2C1c1ccccc1S2(=O)=O)C(=O)N[C@H](CCC(=O)O)C(=O)O (stereo partly drawn) |  |  | Non-toxic | Non-toxic |  | 110.5% |  |  |  |  |  |  | Non-toxic |  | 
C[C@H](NC(=O)CCCCN1C(=O)c2ccccc2S1(=O)=O)C(=O)N[C@@H](CCC(=O)O)C(N)=O |  |  | Non-toxic | Non-toxic |  | 119.3% |  |  |  |  |  |  | Non-toxic |  | 
C[C@H](NC(=O)C1=C2c3ccccc3S(=O)(=O)N2CCC1)C(=O)N[C@H](CCC(=O)O)C(=O)O |  |  | Non-toxic | Non-toxic |  | 113.3% |  |  |  |  |  |  | Non-toxic |  | 
C[C@H](NC(=O)C1=C2c3ccccc3S(=O)(=O)N2CCC1)C(=O)N[C@H](CCC(=O)O)C(N)=O | 74% | 115% | Non-toxic | Non-toxic | 94% | 120.2% | 94% | 88.5% | 105.5% | 103% | 103.5% | 88% | Non-toxic | 98.5% | Activity [19]: Dose-dependent effect; Activity [20]: 92.5%; Activity [21]: 90.3%; Activity [22]: 204.3%
C[C@@H](NC(=O)CCCCN1C(=O)c2ccccc2S1(=O)=O)C(=O)N[C@@H](CCC(=O)O)C(N)=O |  |  | Non-toxic | Non-toxic |  | 91% |  |  |  |  |  |  | Non-toxic |  | 
C[C@@H](NC(=O)CCCCN1C(=O)c2ccccc2S1(=O)=O)C(=O)N[C@H](CCC(=O)O)C(N)=O |  |  | Non-toxic | Non-toxic |  | 115.3% |  |  |  |  |  |  | Non-toxic |  | 
CCCCOC(=O)[C@@H](CCC(N)=O)NC(=O)[C@H](C)NC(=O)[C@@H](C)O[C@H]1[C@H](O)[C@@H](CO)OC(O)[C@@H]1NC(C)=O (stereo partly drawn) [MURABUTIDE] | 439.5% | 696.5% | Non-toxic | Non-toxic | 559% | 182.6% | 416.5% | 158.5% | 332.5% | 152% | 594.5% | 2964.5% | Non-toxic | 107% | 
